# Measurements reported in ChEMBL document CHEMBL1123933, “Specific dopamine D-1 and DA1 properties of 4-(mono- and -dihydroxyphenyl)-1,2,3,4-tetrahydroisoquinoline and its tetrahydrothieno[2,3-c]pyridine analogue” (1987).
# Activity calls are given as the source filed them. No cut-off for these calls is given here.
# Experiments:
# Canis familiaris = organism: Canis familiaris; test: Compound was evaluated for the stimulation of canine renal artery; Inactive; assay type: functional, organism-based; conditions: Canis lupus familiaris
# Rattus norvegicus [1] = organism: Rattus norvegicus; test: Compound was evaluated for the stimulation of rat retinal adenylate cyclase at 1.0 uM dose; assay type: functional
# Summary of the method: (§1)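 Retinal homogenate, […], incubated 20 min at 30 °C. Stopped with SDS/ATP/cAMP plus [3H]cAMP recovery tracer and 2 min at 85 °C. [32P]cAMP isolated by Salomon column chromatography.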
# Rattus norvegicus [2] = organism: Rattus norvegicus; test: Compound was evaluated for the stimulation of rat retinal adenylate cyclase at 100.0 uM dose; assay type: functional; summary of the method: as §1
# Rattus norvegicus [3] = organism: Rattus norvegicus; test: Compound was evaluated for the stimulation of rat retinal adenylate cyclase at 10.0 uM dose; assay type: functional; summary of the method: as §1
# Rattus norvegicus [4] = organism: Rattus norvegicus; test: Compound was evaluated for the stimulation of rat retinal adenylate cyclase by effect of its alkyl length at 0.1 uM dose; assay type: functional; summary of the method: as §1
# Rattus norvegicus [5] = organism: Rattus norvegicus; test: Compound was evaluated for the stimulation of rat retinal adenylate cyclase by effect of its alkyl length at 1.0 uM dose; assay type: functional; summary of the method: as §1
# Rattus norvegicus [6] = organism: Rattus norvegicus; test: Compound was evaluated for the stimulation of rat retinal adenylate cyclase by effect of its alkyl length at 10.0 uM dose; assay type: functional; summary of the method: as §1
# Rattus norvegicus [7] = organism: Rattus norvegicus; test: Compound was evaluated for the stimulation of rat retinal adenylate cyclase by effect of its alkyl length at 100.0 uM dose; assay type: functional; summary of the method: as §1
# Rattus norvegicus [8] = organism: Rattus norvegicus; test: Compound was evaluated for the stimulation of rat retinal adenylate cyclase at 0.1 uM dose; assay type: functional; summary of the method: as §1
Compound,Activity (Canis familiaris),Stimulation (Rattus norvegicus [1]) [%],Stimulation (Rattus norvegicus [2]) [%],Stimulation (Rattus norvegicus [3]) [%],Stimulation (Rattus norvegicus [4]) [%],Stimulation (Rattus norvegicus [5]) [%],Stimulation (Rattus norvegicus [6]) [%],Stimulation (Rattus norvegicus [7]) [%],Stimulation (Rattus norvegicus [8]) [%]
Oc1cccc(C2CNCc3ccccc32)c1 (stereo not given),inactive,21,81,47,–,–,–,–,–
CCN1Cc2ccccc2C(c2ccc(O)c(O)c2)C1 (stereo not given),–,–,–,–,-8.8,-1,42.7,94.1,–
CCCN1Cc2ccccc2C(c2ccc(O)c(O)c2)C1 (stereo not given),–,–,–,–,–,-7.7,11.8,46.4,–
Oc1ccc(C2CNCc3sccc32)cc1O (stereo not given),–,160.2,207,188.6,–,–,–,–,70.4
Oc1ccc(C2CNCCc3c2cc(O)c(O)c3Cl)cc1 (stereo not given) [FENOLDOPAM],–,176,246,201.4,–,–,–,–,165.1
CN1Cc2ccccc2C(c2ccc(O)c(O)c2)C1 (stereo not given),–,–,–,–,-1.7,46.5,122.6,144.9,–
NCCc1ccc(O)c(O)c1 [DOPAMINE],–,116.2,295.3,209.8,–,–,–,–,25.7
Oc1ccc(C2CNCc3ccccc32)cc1O (stereo not given),–,89.6,198.8,152.7,11.5,87.7,188,288.8,23.6
